ChEMBL document CHEMBL4823260, “From High-Throughput Screening to Target Validation: Benzo[d]isothiazoles as Potent and Selective Agonists of Human Transient Receptor Potential Cation Channel Subfamily M Member 5 Possessing In Vivo Gastrointestinal Prokinetic Activity in Rodents” (J Med Chem, 2021)
Converted amounts (≈) assume the structure as drawn.

Legend:
[1] = target: Transient receptor potential cation channel subfamily A member 1 (Homo sapiens, UniProt O75762); assay: Agonist activity at human TRPA1 expressed in HEK cells assessed as increase in menthol-induced intracellular calcium level incubated for 2 hrs by FLIPR assay; type: cell-based
How it was run: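 HEK cells stably expressing hTRPA1, plated at 20,000/well 24 h ahead, loaded with calcium-6 dye plus 2.5 mM probenecid for 2 h at 37 °C. First FLIPR addition: 11-point 1:3 concentration series, read for 5 min, scaled to (−)menthol 1 mM final (100% control); pEC50 fitted. Final DMSO 0.5%; run at 37 °C.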

[2] = target: Transient receptor potential cation channel subfamily V member 4 (Homo sapiens, UniProt Q9HBA0); assay: Agonist activity at human TRPV4 expressed in HEK cells assessed as increase in GSK1016790A-induced intracellular calcium level measured after 1 hr by FLIPR assay; type: cell-based
[3] = target: Transient receptor potential cation channel subfamily V member 1 (Homo sapiens, UniProt Q8NER1); assay: Agonist activity at human TRPV1 expressed in CHO cells assessed as increase in capsaicin-induced intracellular calcium level measured after 1 hr by FLIPR assay; type: cell-based
How it was run: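 CHO cells stably expressing hTRPV1, plated at 10,000/well 24 h before the assay. Loaded with calcium-6 dye plus 2.5 mM probenecid for 1 h at 37 °C and 1 h at rt. FLIPR dual-addition protocol; agonist potency derived as pEC50.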

[4] = target: Transient receptor potential cation channel subfamily M member 8 (Homo sapiens, UniProt Q7Z2W7); assay: Agonist activity at human TRPM8 expressed in HEK cells assessed as increase in menthol-induced intracellular calcium level measured after 1 hr by FLIPR assay; type: cell-based
How it was run: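 HEK cells with stable hTRPM8, 20,000/well on poly-D-lysine plates 24 h ahead. Loaded with calcium-6 dye and 2.5 mM probenecid, 1 h at 37 °C then 1 h at rt. First-addition calcium rise scaled to (−)menthol 100 μM final (100% control); pEC50 derived from the concentration–response. Final DMSO 0.5%; assay at rt.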

[5] = Efflux ratio of apparent permeability across basolateral to apical over apical to basolateral membrane in human Caco-2 cells incubated for 30 mins by LC-MS/MS analysis; type: ADME, cell-based
[6] = Apparent permeability across apical to basolateral membrane in human Caco-2 cells incubated for 30 mins by LC-MS/MS analysis; type: ADME, cell-based
[7] = target: T1, Transient receptor potential cation channel subfamily M member 5 (Homo sapiens, UniProt Q9NZQ8); assay: Agonist activity at human TRPM5 expressed in CHO-K1 cells maintained at 80 mV final holding potential by syncroPatch assay; type: cell-based
T1 sequence (Q9NZQ8 whole entry): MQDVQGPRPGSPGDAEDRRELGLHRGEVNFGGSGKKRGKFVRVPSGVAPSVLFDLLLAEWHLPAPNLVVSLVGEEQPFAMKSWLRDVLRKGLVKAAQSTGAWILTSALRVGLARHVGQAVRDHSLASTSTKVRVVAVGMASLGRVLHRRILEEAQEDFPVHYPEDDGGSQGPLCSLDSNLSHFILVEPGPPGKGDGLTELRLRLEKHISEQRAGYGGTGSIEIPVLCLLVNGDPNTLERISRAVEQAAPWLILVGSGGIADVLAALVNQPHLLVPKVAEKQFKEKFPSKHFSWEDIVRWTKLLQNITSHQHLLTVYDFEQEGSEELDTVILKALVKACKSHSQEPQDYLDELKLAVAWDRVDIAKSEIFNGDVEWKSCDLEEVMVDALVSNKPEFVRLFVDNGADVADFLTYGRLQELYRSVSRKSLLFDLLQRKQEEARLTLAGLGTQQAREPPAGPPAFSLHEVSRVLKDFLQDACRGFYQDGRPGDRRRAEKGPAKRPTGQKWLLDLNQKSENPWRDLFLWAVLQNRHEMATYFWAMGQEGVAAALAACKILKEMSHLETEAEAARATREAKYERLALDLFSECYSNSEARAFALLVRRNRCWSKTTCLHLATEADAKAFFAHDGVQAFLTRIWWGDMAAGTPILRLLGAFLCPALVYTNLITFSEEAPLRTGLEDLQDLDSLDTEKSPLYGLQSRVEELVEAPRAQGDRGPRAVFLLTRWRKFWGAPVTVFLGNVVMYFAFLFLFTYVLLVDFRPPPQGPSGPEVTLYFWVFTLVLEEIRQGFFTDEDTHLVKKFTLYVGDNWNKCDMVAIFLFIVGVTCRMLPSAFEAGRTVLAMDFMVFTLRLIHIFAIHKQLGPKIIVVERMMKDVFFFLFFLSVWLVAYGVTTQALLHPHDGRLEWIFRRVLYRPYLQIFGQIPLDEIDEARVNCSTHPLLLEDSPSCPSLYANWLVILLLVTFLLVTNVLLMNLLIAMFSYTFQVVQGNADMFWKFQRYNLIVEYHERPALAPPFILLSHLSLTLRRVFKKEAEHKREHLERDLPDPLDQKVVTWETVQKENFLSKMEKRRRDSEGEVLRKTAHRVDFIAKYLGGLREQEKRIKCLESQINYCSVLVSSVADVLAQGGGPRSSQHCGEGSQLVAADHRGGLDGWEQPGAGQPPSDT
How it was run: (§1)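 SyncroPatch 384 whole-cell recording at rt on CHO-K1 cells stably expressing human or mouse TRPM5. Intracellular solution had 2 mM Na-ATP and 5 μM free Ca2+. Cumulative doses 0.03–31.6 μM in 0.5% DMSO, 150 s each after 180 s vehicle. Current measured at the end of the +80 mV step, normalized to vehicle; pEC50 is the mean of ≥2 independent experiments.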

[8] = target: T2, Transient receptor potential cation channel subfamily M member 5 (Mus musculus, UniProt Q9JJH7); assay: Agonist activity at mouse TRPM5 expressed in CHO-K1 cells maintained at 80 mV final holding potential by syncroPatch assay; type: cell-based; how it was run: as §1
T2 sequence (Q9JJH7 whole entry): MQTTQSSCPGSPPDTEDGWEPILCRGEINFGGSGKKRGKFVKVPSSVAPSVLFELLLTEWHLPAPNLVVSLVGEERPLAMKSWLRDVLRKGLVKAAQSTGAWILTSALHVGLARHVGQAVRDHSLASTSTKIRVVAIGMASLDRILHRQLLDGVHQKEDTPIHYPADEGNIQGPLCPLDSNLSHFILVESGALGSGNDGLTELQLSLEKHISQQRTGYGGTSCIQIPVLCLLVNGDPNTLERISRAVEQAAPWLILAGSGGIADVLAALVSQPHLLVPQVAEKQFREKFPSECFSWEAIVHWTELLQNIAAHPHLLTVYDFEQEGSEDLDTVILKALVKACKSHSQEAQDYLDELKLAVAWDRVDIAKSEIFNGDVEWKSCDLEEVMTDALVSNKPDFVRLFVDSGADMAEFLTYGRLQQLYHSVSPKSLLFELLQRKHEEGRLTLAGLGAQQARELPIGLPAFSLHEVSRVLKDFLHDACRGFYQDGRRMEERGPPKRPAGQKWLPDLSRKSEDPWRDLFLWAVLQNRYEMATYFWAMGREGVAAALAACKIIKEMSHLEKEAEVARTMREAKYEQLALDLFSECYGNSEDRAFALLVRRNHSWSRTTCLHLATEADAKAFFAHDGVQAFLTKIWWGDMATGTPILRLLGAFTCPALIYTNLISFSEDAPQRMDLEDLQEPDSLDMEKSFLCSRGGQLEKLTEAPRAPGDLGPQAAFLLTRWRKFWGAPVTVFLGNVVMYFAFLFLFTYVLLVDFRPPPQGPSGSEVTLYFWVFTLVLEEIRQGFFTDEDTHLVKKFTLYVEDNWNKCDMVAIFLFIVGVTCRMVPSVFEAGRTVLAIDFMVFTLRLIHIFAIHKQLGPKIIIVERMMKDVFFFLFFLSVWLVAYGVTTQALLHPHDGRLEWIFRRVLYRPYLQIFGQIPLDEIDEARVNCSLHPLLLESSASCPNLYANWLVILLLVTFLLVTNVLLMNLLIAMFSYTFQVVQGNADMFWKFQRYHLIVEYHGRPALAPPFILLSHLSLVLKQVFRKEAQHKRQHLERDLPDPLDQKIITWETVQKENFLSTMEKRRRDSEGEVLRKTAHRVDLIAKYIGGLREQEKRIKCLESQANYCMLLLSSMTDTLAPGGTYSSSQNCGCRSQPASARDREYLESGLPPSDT

[9] = Intrinsic clearance in human liver microsomes assessed per mg protein incubated up to 30 mins in presence of NADPH by LC-MS/MS analysis; type: ADME, Microsome
[10] = Intrinsic clearance in mouse liver microsomes assessed per mg protein incubated up to 30 mins in presence of NADPH by LC-MS/MS analysis; type: ADME, Microsome
[11] = Solubility of the compound in phospahte-buffered saline buffer at pH 7.4 incubated for 2 hrs by HPLC/UV analysis; type: physicochemical; details: phosphate-buffered saline
[12] = target: Transient receptor potential cation channel subfamily M member 4 (Homo sapiens, UniProt Q8TD43); assay: Agonist activity at human TRPM4 expressed in CHO cells assessed as change in membrane potential by FLIPR assay
[13] = target: T1, Transient receptor potential cation channel subfamily M member 5; assay: Agonist activity at human TRPM5 expressed in CHO-K1 cells maintained at 80 mV final holding potential by QPatch HTX assay; type: cell-based
How it was run: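 Whole-cell QPatch HTX recording at rt on CHO-K1 cells with stable hTRPM5. Pipette solution HEDTA-buffered to 1 μM free Ca2+, pH 7.2. Cells held at 0 mV; 0.1 Hz protocol with steps to −80/+80 mV and a ramp. Current taken at the end of the first +80 mV step, no leak subtraction. Increase expressed relative to vehicle current (100%).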

Chain of Transient receptor potential cation channel subfamily V member 4 (Q9HBA0 whole entry): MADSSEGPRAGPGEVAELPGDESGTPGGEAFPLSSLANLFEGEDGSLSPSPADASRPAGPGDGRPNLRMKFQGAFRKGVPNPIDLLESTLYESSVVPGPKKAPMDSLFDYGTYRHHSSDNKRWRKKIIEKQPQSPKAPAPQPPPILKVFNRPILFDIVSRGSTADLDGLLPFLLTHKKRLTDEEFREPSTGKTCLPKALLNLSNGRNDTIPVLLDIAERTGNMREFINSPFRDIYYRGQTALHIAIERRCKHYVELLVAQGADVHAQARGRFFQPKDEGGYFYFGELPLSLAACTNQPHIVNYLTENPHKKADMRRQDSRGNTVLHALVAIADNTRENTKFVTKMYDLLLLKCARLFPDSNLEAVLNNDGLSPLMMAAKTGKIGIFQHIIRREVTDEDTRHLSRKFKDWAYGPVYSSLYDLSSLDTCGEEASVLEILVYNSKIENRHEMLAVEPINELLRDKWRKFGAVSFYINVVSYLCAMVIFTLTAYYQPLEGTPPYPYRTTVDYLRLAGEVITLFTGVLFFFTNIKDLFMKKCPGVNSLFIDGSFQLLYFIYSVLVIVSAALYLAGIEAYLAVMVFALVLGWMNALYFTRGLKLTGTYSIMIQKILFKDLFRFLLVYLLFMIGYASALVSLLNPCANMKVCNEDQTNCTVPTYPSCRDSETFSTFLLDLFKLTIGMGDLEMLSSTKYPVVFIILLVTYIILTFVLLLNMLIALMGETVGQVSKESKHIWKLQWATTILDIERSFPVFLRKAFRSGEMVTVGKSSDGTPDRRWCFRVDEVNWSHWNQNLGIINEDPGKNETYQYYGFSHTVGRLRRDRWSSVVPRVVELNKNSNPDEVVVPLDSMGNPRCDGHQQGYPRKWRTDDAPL
Chain of Transient receptor potential cation channel subfamily A member 1 (O75762 whole entry): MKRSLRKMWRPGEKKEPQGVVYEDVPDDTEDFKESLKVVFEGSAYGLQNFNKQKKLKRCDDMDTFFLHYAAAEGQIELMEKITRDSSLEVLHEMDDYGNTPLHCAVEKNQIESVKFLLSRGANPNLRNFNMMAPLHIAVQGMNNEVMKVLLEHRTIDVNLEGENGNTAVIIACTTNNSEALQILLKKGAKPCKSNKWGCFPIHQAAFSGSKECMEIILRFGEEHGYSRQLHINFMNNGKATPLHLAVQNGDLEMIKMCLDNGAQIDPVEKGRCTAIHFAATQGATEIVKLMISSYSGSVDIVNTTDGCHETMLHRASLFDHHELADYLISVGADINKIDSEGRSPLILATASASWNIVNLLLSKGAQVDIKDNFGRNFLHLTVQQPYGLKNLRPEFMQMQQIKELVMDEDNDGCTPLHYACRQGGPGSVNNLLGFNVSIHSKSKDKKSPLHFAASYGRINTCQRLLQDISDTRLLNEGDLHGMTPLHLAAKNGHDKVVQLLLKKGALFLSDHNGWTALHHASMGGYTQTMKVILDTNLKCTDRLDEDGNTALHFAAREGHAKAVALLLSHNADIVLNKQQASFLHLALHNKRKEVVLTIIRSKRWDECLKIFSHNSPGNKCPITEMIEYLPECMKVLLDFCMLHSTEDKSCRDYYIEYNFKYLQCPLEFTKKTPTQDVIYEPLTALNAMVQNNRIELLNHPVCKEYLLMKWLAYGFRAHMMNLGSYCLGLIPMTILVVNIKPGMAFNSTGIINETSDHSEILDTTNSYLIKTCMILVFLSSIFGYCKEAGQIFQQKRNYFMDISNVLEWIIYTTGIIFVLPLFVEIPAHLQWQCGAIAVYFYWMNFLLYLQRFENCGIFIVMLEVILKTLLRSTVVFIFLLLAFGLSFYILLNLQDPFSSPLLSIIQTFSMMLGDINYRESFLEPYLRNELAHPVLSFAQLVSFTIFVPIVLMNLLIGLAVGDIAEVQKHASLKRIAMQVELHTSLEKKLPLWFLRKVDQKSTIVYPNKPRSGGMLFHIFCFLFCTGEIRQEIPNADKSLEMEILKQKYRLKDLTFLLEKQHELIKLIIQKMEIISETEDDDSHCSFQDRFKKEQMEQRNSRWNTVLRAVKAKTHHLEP
Chain of Transient receptor potential cation channel subfamily M member 4 (Q8TD43 whole entry): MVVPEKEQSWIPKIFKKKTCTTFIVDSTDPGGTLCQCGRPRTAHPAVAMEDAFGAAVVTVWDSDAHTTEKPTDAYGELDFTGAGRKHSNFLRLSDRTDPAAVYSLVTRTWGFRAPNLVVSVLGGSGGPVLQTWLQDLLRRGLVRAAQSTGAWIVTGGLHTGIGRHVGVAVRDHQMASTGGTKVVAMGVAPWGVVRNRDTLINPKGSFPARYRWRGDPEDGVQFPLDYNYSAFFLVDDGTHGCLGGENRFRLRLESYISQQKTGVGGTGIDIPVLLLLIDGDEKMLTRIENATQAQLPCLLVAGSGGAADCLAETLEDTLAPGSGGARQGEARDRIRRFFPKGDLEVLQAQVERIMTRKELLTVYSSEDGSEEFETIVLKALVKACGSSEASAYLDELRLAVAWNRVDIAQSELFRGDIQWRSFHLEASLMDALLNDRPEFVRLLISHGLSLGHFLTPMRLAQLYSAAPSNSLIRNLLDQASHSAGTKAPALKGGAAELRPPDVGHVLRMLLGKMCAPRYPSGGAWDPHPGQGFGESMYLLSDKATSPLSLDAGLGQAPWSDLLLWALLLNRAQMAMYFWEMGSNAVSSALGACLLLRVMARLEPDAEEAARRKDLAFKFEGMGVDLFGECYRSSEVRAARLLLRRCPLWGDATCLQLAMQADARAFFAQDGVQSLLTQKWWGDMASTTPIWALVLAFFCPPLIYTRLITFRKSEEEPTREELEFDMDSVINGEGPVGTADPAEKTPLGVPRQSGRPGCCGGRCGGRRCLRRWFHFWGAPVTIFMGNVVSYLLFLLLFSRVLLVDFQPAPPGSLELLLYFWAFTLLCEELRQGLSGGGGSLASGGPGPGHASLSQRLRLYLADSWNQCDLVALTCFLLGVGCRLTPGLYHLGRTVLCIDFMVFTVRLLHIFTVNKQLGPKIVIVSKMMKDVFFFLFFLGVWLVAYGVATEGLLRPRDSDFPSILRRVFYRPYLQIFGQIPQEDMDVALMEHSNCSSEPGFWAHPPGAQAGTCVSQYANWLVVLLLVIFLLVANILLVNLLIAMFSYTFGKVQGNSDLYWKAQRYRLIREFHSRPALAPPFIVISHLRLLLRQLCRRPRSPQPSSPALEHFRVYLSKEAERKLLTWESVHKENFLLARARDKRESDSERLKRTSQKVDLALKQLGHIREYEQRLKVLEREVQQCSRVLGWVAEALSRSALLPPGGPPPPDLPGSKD
Chain of Transient receptor potential cation channel subfamily V member 1 (Q8NER1 whole entry): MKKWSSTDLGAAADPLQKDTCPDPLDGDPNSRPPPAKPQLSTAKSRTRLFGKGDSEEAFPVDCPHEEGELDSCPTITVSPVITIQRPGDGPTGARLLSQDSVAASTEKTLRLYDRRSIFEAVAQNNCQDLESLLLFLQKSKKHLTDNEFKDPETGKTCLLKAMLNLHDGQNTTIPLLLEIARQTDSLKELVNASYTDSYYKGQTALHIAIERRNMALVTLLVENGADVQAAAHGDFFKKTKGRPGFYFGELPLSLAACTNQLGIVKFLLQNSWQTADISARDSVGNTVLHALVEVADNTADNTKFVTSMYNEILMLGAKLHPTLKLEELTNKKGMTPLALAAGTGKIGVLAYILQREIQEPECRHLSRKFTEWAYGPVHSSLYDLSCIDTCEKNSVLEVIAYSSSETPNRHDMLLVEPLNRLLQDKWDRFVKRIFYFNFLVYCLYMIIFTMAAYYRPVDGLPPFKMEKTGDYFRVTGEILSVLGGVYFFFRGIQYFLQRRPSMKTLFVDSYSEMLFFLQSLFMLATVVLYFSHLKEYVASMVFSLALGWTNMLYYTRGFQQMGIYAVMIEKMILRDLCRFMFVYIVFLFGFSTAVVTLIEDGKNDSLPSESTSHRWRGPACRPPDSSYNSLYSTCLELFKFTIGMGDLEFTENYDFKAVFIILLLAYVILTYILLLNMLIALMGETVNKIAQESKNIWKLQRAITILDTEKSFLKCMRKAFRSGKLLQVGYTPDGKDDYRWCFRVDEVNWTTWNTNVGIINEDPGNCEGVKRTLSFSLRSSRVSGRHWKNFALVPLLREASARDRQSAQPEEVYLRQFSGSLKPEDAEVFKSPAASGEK

| EC50 [1] [µM] | EC50 [2] [µM] | EC50 [3] [µM] | EC50 [4] [µM] | efflux ratio at 0.5 h [5] | Papp A→B at 0.5 h [6] [×10⁻⁶ cm/s] | EC50 [7] [µM] | EC50 [8] [µM] | microsomal CLint [9] [µL/min/mg] | microsomal CLint [10] [µL/min/mg] | solubility at 2 h [11] [µM] | EC50 [13] [µM] | Structure (SMILES) | EC50 [12] [µM] |
| --- | --- | --- | --- | --- | --- | --- | --- | --- | --- | --- | --- | --- | --- |
| > 15.8 | > 15.8 | > 15.8 | > 15.8 | 1.03 | 21.9 | 0.331 | 0.316 | 109 | 446 | 215 (≈ 59.9 µg/mL) | – | Cn1c(Cl)cnc1CNc1ccc2sncc2c1 | > 63.1 |
| – | – | – | – | – | – | 4.68 | – | – | – | – | 6.03 | Cn1c(Cl)cnc1CNc1ccc(Cl)cc1F | – |
